Experimental data: ChEMBL document CHEMBL4138193, “Novel indole and triazole based hybrid molecules exhibit potent anti-adipogenic and antidyslipidemic activity by activating Wnt3a/β-catenin pathway” (Eur J Med Chem, 2018)
Active and inactive are the calls of the source. The calls are words filed in the database; no cut-off is given here.

Legend:
Syrian golden hamster [1] = test: Induction of reverse cholestrol transport in high fat diet-induced dyslipidemia Syrian Golden hamster model assessed as reduction in weight gain at 100 mg/kg, po administered for 1 week; format: functional, organism-based; conditions: Mesocricetus auratus
Method in brief: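 Male Syrian Golden hamsters on 45% kCal HFD, dosed 100 mg/kg p.o. in 0.5% NaCMC for one week, 4 per group. Food intake and body weight recorded daily. At the end, animals were saline-perfused and liver and eWAT were excised and weighed. Paraffin sections stained with H&E and imaged at 20x.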

3T3-L1 [2] = test: Anti-adipogenic activity in mouse 3T3L1 cells assessed as reduction in lipid accumulation at early differentiation stage at 20 uM measured up to 3 days by Oil Red O staining based leica microscopy; format: functional, cell-based
Method in brief: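 3T3-L1 or C3H10T1/2 cells given 20 µM compound in differentiation media for varied time periods, then stained with Oil red O. Imaged by microscopy at 10x, representative of three independent experiments.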

3T3-L1 [3] = test: Cell cycle arrest in mouse 3T3L1 cells assessed as reduction in accumulation at S phase at 10 to 20 uM after 16 hrs by propidium iodide-staining based flow cytometry; format: functional
Method in brief: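 Confluent 3T3-L1 preadipocytes given differentiation medium (0.5 mM IBMX, 5 µg/ml insulin, 250 nM dexamethasone) with 10 or 20 µM for 16 and 24 hr. Cells trypsinized, fixed in ice-cold 70% ethanol for 2 hr, stained with propidium iodide (40 µg/ml in RNase A buffer, 30 min, room temperature). Flow cytometry gave the fractions in G1, S and G2/M; three independent experiments.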

Mus musculus [4] = species on record: Mus musculus; test: Activation of Wnt3a/beta-catenin in mouse 3T3L1 cells assessed as down-regulation of CDK6 expression at 20 uM after 16 to 24 hrs by Western blot analysis; format: cell-based
Method in brief: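 3T3-L1 cells given MDI differentiation media (0.5 mM IBMX, 5 µg/ml insulin, 250 nM dexamethasone) with or without 20 µM compound. Proteins isolated at 16 and 24 h and probed by Western blot for CDK2, CDK4, CDK6, cyclin D1 and D3. Densitometry normalized to actin, n=3, mean ± SD, Student t test.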

Mus musculus [5] = species on record: Mus musculus; test: Activation of Wnt3a/beta-catenin in mouse 3T3L1 cells assessed as down-regulation of cyclinE expression at 20 uM after 16 to 24 hrs by Western blot analysis; format: cell-based
Mus musculus [6] = species on record: Mus musculus; test: Activation of Wnt3a/beta-catenin in mouse 3T3L1 cells assessed as increase in BMP2 mRNA expression at 20 uM by qRT-PCR analysis; format: cell-based
Method in brief: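 3T3-L1 cells differentiated with IBMX/dexamethasone/insulin media with or without 20 µM compound over the differentiation period. RNA extracted with TRIZOL, 500 ng reverse-transcribed to cDNA, then quantitative real-time PCR. Three independent experiments run in triplicate, mean ± SD, one-way ANOVA with Bonferroni posttest.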

3T3-L1 [7] = test: Induction of Wnt10a mRNA expression in mouse 3T3L1 cells at 20 uM by qRT-PCR analysis; format: functional, cell-based
Method in brief: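 3T3-L1 cells induced with MDI differentiation medium with or without 20 µM. RNA isolated with TRIzol and 500 ng reverse-transcribed to cDNA for real-time PCR. n=3 with triplicates, mean ± SD; one-way ANOVA with Bonferroni post-test.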

Mus musculus [8] = species on record: Mus musculus; test: Activation of Wnt3a/beta-catenin in mouse 3T3L1 cells assessed as induction of LEF1 expression at 20 uM after 16 to 24 hrs by Western blot analysis; format: cell-based
Mus musculus [9] = species on record: Mus musculus; test: Activation of Wnt3a/beta-catenin in mouse 3T3L1 cells assessed as down-regulation of CDK2 expression at 20 uM after 16 to 24 hrs in presence of FH353 by Western blot analysis; format: cell-based
Method in brief: (§1)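 Confluent 3T3-L1 cells given differentiation media (IBMX/insulin/dexamethasone) with 20 µM compound, with or without the β-catenin/TCF inhibitor FH353 (10 µM). Proteins isolated at 16 and 24 h and Western blotted after SDS-PAGE and nitrocellulose transfer. Blocking in 5% milk/TBS-T, primary antibody overnight at 4 °C, chemiluminescent detection, β-actin control, three independent experiments.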

Mus musculus [10] = species on record: Mus musculus; test: Activation of Wnt3a/beta-catenin in mouse 3T3L1 cells assessed as down-regulation of CDK4 expression at 20 uM after 16 to 24 hrs in presence of FH353 by Western blot analysis; format: cell-based; method in brief: as §1
Mus musculus [11] = species on record: Mus musculus; test: Activation of Wnt3a/beta-catenin in mouse 3T3L1 cells assessed as down-regulation of C/EBPalpha expression at 20 uM after 2 to 6 days in presence of FH353 by Western blot analysis; format: cell-based
Mus musculus [12] = species on record: Mus musculus; test: Activation of Wnt3a/beta-catenin in mouse 3T3L1 cells assessed as down-regulation of FAS expression at 20 uM after 2 to 6 days in presence of FH353 by Western blot analysis; format: cell-based
Syrian golden hamster [13] = test: Anti-dyslipidemic activity in high fat diet-induced dyslipidemia Syrian Golden hamster model assessed as reduction in serum NEFA levels at 100 mg/kg, po administered for 1 week followed by overnight fasting post last dose; format: functional, organism-based; conditions: Mesocricetus auratus
Method in brief: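 Male Syrian golden hamsters (8–10 wk, 100–120 g), 4 per group, given 45% kcal HFD for 4 days, then 100 mg/kg p.o. in 0.5% NaCMC daily for one week alongside HFD. Blood taken from retro-orbital plexus after overnight fast. TG, HDL, LDL, ALT, AST measured on a clinical bio-analyzer and NEFA by kit. Mean ± SEM, one-way ANOVA with Bonferroni.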

Syrian golden hamster [14] = test: Anti-adipogenic activity in high fat diet-induced dyslipidemia Syrian Golden hamster model assessed as increase in beta-catenin levels in eWAT at 100 mg/kg, po administered for 1 week by Western blot analysis; format: functional, organism-based; conditions: Mesocricetus auratus
Method in brief: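 Male Syrian golden hamsters (8–10 wk, 100–120 g) fed 45% kcal HFD for 4 days, then dosed orally at 100 mg/kg in 0.5% NaCMC for one week, n=4 per group. Fenofibrate 100 mg/kg p.o. used as positive control. Epididymal WAT proteins Western blotted, three independent experiments.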

3T3-L1 [15] = test: Upregulation of wnt3a protein expression in mouse 3T3L1 cells at 20 uM after 16 to 24 hrs by Western blot analysis; format: functional, cell-based
Method in brief: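 3T3-L1 cells given MDI with or without 20 µM; protein harvested at 16 and 24 hr. Lysates in ice-cold buffer with protease and phosphatase inhibitors were BCA-quantified, run on 8–12% SDS-PAGE, transferred to nitrocellulose and probed overnight at 4 °C. Detection by chemiluminescence, normalized to β-actin; three independent experiments.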

Mus musculus [16] = species on record: Mus musculus; test: Activation of Wnt3a/beta-catenin in differentiated mouse 3T3L1 cells assessed as upregulation of phosphorylated LRP6 expression at 20 uM after 16 to 24 hrs by Western blot analysis
Method in brief: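 3T3-L1 preadipocytes grown to confluence in high-glucose DMEM/10% FBS, then given differentiation media (0.5 mM IBMX, 5 µg/ml insulin, 250 nM dexamethasone) with or without 20 µM compound. Protein isolated at set time points, lysed with protease/phosphatase inhibitors, BCA-quantified, resolved by 8–12% SDS-PAGE, immunoblotted with ECL detection. β-actin loading control, densitometry normalized to actin, n=3.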

Mus musculus [17] = species on record: Mus musculus; test: Activation of Wnt3a/beta-catenin in mouse 3T3L1 cells assessed as induction of TCF1 expression at 20 uM after 16 to 24 hrs in presence of beta-catenin/TCF complex inhibitor FH353 by Western blot analysis; format: cell-based; method in brief: as §1

- Activity (Mus musculus [16]): Active
SMILES: Cc1ccc(S(=O)(=O)N(Cc2cn(Cc3cccc(F)c3F)nn2)Cc2cn(S(=O)(=O)c3ccc(C)cc3)c3ccccc23)cc1
- Activity (Syrian golden hamster [1]): Active
- Activity (3T3-L1 [2]): Active
- Activity (3T3-L1 [3]): Active
- Activity (Mus musculus [4]): Active
- Activity (Mus musculus [5]): Active
- Activity (Mus musculus [6]): Active
- Activity (3T3-L1 [7]): inactive
- Activity (Mus musculus [8]): Active
- Activity (Mus musculus [9]): inactive
- Activity (Mus musculus [10]): inactive
- Activity (Mus musculus [11]): inactive
- Activity (Mus musculus [12]): inactive
- Activity (Syrian golden hamster [13]): Active
- Activity (Syrian golden hamster [14]): Active
- Activity (3T3-L1 [15]): Active
- Activity (Mus musculus [17]): inactive
